Results published in PMC11529722 (Science Advances, 2024).

Key:
[1] = tested on: pronase; assay: pronase; details: set for optimal enzyme activity, up to 1 hour
[2] = tested on: chymotrypsin; assay: chymotrypsin; details: set for optimal enzyme activity, up to 1 hour
[3] = tested on: pepsin; assay: pepsin in hydrochloric acid solution; details: 37°C, up to 150 min
[4] = tested on: elastase; assay: elastase; details: set for optimal enzyme activity, up to 1 hour
[5] = tested on: R6/2 mice; assay: VCP level in striatal mitochondrial fractions of R6/2 mice; format: in vivo, mouse; details: 13-week-old R6/2 mice, WB, ATPB loading control
Procedure, shortened: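 Striatum of 13-week-old pump-dosed mice homogenised in 250 mM sucrose, 20 mM Hepes pH 7.5, 10 mM KCl, 1.5 mM MgCl₂, EDTA/EGTA. Passed 20× through a 25-gauge needle, iced 30 min. Spun 800g 10 min, then supernatant 10,000g 20 min at 4°C; pellet washed and re-spun. Mitochondria lysed in 1% Triton X-100; VCP Western blot, ATPB loading control.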

[6] = tested on: R6/2 mice; assay: In vivo efficacy in HD R6/2 mice: body weight, survival, behavior; parameters: species or system mouse
Procedure, shortened: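 Male hemizygous R6/2 mice (HD exon 1, 100–150 CAG) and WT littermates. Saline, peptide (3 mg kg⁻¹ day⁻¹) or polymer (1.69 mg kg⁻¹ day⁻¹) given by subcutaneous 28-day osmotic pump from 6 weeks; pump replaced after 4 weeks. Weekly tail suspension 20 s, weeks 7–13, clasping scored 0–3. Body weight and survival recorded throughout. 13–32 mice/group for behaviour.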

[7] = tested on: red blood cells; assay: Hemocompatibility: hemolysis; details: human red blood cells in PBS, 37°C, 1 hour, absorbance 405 nm, n = 4
Procedure, shortened: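 Na citrate-anticoagulated whole human blood spun 500g 5 min. Plasma replaced with 150 mM NaCl; wash repeated twice more; RBCs resuspended in PBS. Compound added 1:20 (v/v) to RBC suspension, 37°C 1 h, n = 4. Spun 500g 5 min; supernatant transferred for reading. 20% Triton X-100 positive control; PBS vehicle.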

[8] = tested on: C57BL/6J mice; assay: Toxicity in C57BL/6J mice: histopathology scoring; format: in vivo, mouse; details: C57BL/6J WT mice, 3 mg/kg with respect to peptide, Alzet osmotic pump, 8 weeks, blinded pathologist
Procedure, shortened: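 Male C57BL/6J mice, three groups of n = 3–4. Saline, peptide or polymer (3 mg/kg with respect to peptide) given by subcutaneous osmotic pump for 8 weeks.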

[9] = tested on: pronase, chymotrypsin, elastase; assay: Enzyme degradation resistance by SDS-PAGE; format: in vitro ADME; details: treated separately with pronase, chymotrypsin and elastase for 1 hour, Coomassie Blue
[10] = tested on: HdhQ111 cells; assay: Mitochondrial fragmentation assay; format: cell-based, mouse; details: 3 μM three times for 3 days, anti-Tom20, at least 95 cells per group, n = 3
Procedure, shortened: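 HdhQ111 cells dosed at 3 μM three times over 3 days. Fixed in 4% PFA 20 min, permeabilised with 0.1% Triton X-100, blocked with 2% goat serum. Anti-Tom20 (1:4000) overnight at 4°C, Alexa 488 secondary 2 h RT, Hoechst nuclei stain. Confocal imaging; % cells with fragmented mitochondria, ≥95 cells/group, ≥3 independent replicates.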

[11] = tested on: C3a in human serum; assay: C3a complement activation ELISA; details: human serum 4 hours; P1 at 9.9 and 33 μM (3 and 10 mg/kg); n = 4
Procedure, shortened: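 Test compound incubated in human serum at 1:250 and 1:500 (compound:serum) for 4 h, then diluted. C3a ELISA: 2 h in C3a antibody-coated wells with shaking, 3 washes, biotin primary antibody 1 h, washes, streptavidin 1 h, substrate 30 min, absorbance 450 nm. Cobra venom factor positive control; DPBS vehicle.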

[12] = tested on: R6/2 mice; assay: Neuropathology in striatum of R6/2 mice; format: in vivo, mouse; details: 13-week-old R6/2 mice
[13] = target: pepsin (Sus scrofa, UniProt P00791); assay: Enzymatic degradation assay with pepsin by HPLC; format: in vitro ADME; details: pepsin 0.1 μM, pH 2, peptide 200 μM, 37°C, up to 150 min, analytical HPLC
Chain of pepsin (Sus scrofa, UniProt P00791) (P00791 60-385): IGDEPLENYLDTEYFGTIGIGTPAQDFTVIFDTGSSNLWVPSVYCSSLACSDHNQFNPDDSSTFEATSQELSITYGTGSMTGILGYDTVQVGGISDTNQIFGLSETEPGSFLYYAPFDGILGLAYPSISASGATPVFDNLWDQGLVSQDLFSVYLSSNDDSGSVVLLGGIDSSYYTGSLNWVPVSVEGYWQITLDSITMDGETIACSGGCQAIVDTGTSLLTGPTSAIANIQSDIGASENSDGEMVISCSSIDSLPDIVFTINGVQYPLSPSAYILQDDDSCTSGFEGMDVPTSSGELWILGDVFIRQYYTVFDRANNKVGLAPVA

[14] = target: VCP protein (Homo sapiens, UniProt P55072); assay: BLI; format: binding; details: immobilized VCP
Chain of VCP protein (P55072 whole entry, species assumed): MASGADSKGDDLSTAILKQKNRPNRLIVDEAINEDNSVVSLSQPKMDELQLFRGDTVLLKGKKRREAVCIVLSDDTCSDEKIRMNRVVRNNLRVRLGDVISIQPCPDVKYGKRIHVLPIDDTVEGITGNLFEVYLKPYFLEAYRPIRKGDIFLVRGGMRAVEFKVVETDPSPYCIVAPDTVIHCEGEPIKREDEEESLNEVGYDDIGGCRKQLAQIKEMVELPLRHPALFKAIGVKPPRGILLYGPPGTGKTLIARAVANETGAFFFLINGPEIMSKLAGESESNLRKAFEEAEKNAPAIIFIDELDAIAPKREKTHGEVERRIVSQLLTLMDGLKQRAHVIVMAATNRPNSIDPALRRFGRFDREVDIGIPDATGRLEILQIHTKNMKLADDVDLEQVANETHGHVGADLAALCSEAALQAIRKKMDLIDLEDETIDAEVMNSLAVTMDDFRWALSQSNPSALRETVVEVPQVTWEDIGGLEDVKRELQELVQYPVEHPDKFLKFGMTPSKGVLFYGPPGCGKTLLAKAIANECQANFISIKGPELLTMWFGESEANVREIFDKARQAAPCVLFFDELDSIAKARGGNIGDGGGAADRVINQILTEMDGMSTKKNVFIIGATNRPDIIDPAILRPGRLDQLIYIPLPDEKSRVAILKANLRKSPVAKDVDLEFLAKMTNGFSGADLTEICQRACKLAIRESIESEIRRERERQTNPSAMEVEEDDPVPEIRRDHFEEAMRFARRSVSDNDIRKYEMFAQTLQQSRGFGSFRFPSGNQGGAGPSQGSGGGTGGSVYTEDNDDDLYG
Procedure, shortened: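 Anti-His biosensor hydrated, then His-tagged VCP (50 µg/ml in sodium acetate buffer, pH 6.5) immobilized. Test compound (peptide or polymer) dissolved in tris buffer (pH 8.4) and run over a range of concentrations as analyte. KD, on-rate (ka) and off-rate (kd) were measured for each analyte by biolayer interferometry (BLItz).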

[15] = tested on: C57BL/6J mice; assay: Toxicity in C57BL/6J mice: complete blood count; format: in vivo, mouse; details: C57BL/6J WT mice, 3 mg/kg with respect to peptide, Alzet osmotic pump, 8 weeks
Procedure, shortened: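 Healthy male C57BL/6J mice in three groups (n = 3 to 4 per group) received test compound at 3 mg/kg with respect to peptide, or saline as negative control, via subcutaneously implanted osmotic pump for 8 weeks.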

HVLVMSATRR
not cleaved [1]: maintained molecular weight after 1 hour | not cleaved [2]: maintained molecular weight after 1 hour | not cleaved [3]: no cleavage observed for up to 150 min | not cleaved [4]: maintained molecular weight after 1 hour

HVLVMSATRR [P1]
VCP level on striatal mitochondria [5]: blocks aberrant VCP mitochondrial translocation | effects of treatment on WT mice ([6]; WT littermates, P1 1.69 mg kg^−1 day^−1, 6 to 13 weeks of age): no significant effects on motor activity, body weight, or neuropathology | body weight vs R6/2 saline control ([6]; male R6/2 mice, 3 mg kg^−1 day^−1 per peptide (P1 1.69 mg kg^−1 day^−1), Alzet pump, 6 to 13 weeks of age): significantly inhibiting weight loss | survival vs R6/2 saline control ([6]; male R6/2 mice, 3 mg kg^−1 day^−1 per peptide, Alzet pump, 6 to 13 weeks of age): extended survival | clasping times compared to HV3-TAT-treated mice ([6]; male R6/2 mice, tail suspension test): shorter clasping times | hindlimb clasping behavior ([6]; male R6/2 mice, tail suspension test weekly, 3 mg kg^−1 day^−1 per peptide, Alzet pump): attenuated the clasping behavior | hemolytic activity compared to vehicle control [7]: nonsignificant | organ pathology vs saline control group [8]: no significant differences in pathology | molecular weight after enzyme treatment (gel electrophoresis) [9]: maintained molecular weight | mitochondrial fragmentation vs vehicle [10]: marked reduction in the number of fragmented mitochondria | C3a complement activation compared to vehicle [11]: did not show a statistically significant difference in activity | striatal BDNF level compared to the HV3-TAT treatment group ([12]; Western blot): significantly higher level of BDNF | mtHtt aggregates in striatum vs saline-treated R6/2 mice ([12]; anti-Htt EM48 staining, n = 6): reduced number of mtHtt aggregates | DARPP-32 immunohistochemical staining in striatum ([12]; n = 6): Enhanced levels of DARPP-32 | cleavage by pepsin [13]: no cleavage observed | fold decrease in dissociation constant compared to the HV3-TAT peptide [14]: 150 fold | koff ([14]; dissociation rate constant): 2.5e-05 s⁻¹ | complete blood count and blood chemistry profile vs saline [15]: no significant deviation of any markers
